The source of these data is paper PMC4653337 (Pharmacognosy Magazine, 2015).

Each structure is given as a SMILES string. Values after ≈ are worked out from the molar mass of the structure shown. Values joined by “and” are separate entries in the source; they are usually repeats but may differ in a detail not shown here. Equal values may be shown once. Where a name gives a salt, the structure may show the parent alone. Read-outs that look alike come from different tables or passages of the source. Where only a bound is given, the exact number is not on record here.

For data set [1], the system named is A549 human lung cancer cell line. The experiment in a line: Sulforhodamine B. It counts as cell-based. The settings on record: read-out: Growth inhibition, IC50. In outline: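 SRB growth assay. A549 cells were grown in RPMI 1640 with 10% FBS, 2% penicillin/streptomycin and 1% amphotericin B, then seeded at 8,000 per well overnight. Cells were exposed 24, 48 or 72 h to graded test compound (0.5% DMSO final; reference drug alongside). Cells were fixed in cold 40% TCA for 1 h at 4°C and stained with 0.4% SRB for 30 min. Dye was solubilised in 10 mM Tris pH 10.5 and read at 492 nm. IC50 came from % inhibition dose-response curves.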

In data set [2] the test system is MRC-5 human lung fibroblast. Kind of data set: Sulforhodamine B. It counts as cell-based. The conditions noted are these: for IC50: Homo sapiens, read-out: Growth inhibition, IC50. In outline: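 SRB growth assay. MRC-5 fetal lung fibroblasts were grown in MEM with 10% FBS and 1% penicillin/streptomycin at 37°C, 5% CO2, then seeded at 8,000 per well overnight. Cells were exposed 24, 48 or 72 h to graded test compound (0.5% DMSO final). Cells were fixed in cold 40% TCA at 4°C, stained with 0.4% SRB, solubilised in 10 mM Tris pH 10.5 and read at 492 nm. IC50 came from % inhibition versus concentration curves.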

Data set [3] concerns A549 cells. The settings on record: A549, 48 h treatment; ref 10 (Lee et al.); cited from earlier work.
For data set [4], the system named is A549 cells. Kind of data set: Annexin V-FITC/PI staining, flow cytometry. It counts as cell-based, human. The conditions noted are these: 72 h; for percentage of early apoptotic cells (Annexin V-FITC+ PI-): negative control 1.42 ± 0.47%; for population of late apoptotic or secondary necrotic cells (Annexin V-FITC+ PI+): negative control 1.80 ± 0.30%. A digest of the protocol:
(§1)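 A549 cells in RPMI 1640 with 10% FBS, 37°C, 5% CO2. Test compound in DMSO, 0.5% DMSO final. Annexin: 2.4 × 10^5 cells/well adhered overnight, 72 h exposure, 1 × 10^5 cells stained with FITC-annexin V and PI, 10,000 events per replicate. JC-1: 72 h, 15 min dye, red aggregate (FL2-A) vs green monomer (FL1-A). Mean ± SEM; at least two runs in triplicate.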

Data set [5] can be described thus: Mitochondrial membrane potential assay. It counts as cell-based, human. The settings on record: human, A549 cells, Population of viable cells (P5 region, high Δψm), A549, 42 μM, untreated 91.42 ± 0.36%. A digest of the protocol: as §1
Data set [6] has as its system A549 cells. Kind of data set: Mitochondrial membrane potential assay. It counts as cell-based, human. The settings on record: A549, 14, 28, 42 μM, 72 h, dose-dependent. In outline:
as §1

The subject of data set [7] is A549 cells. The experiment in a line: DNA fragmentation by TUNEL assay. The settings on record: 72 h, negative control 4.27 ± 0.13%. The class given is cell-based, human.
Data set [8] has as its system A549 cells. Kind of data set: Cell cycle analysis. The class given is cell-based, human. The conditions noted are these: 72 h; for percentage of cells at S phase: 0 μM 8.94 ± 0.23%. A digest of the protocol: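 After 72 h of test compound, adherent and floating A549 cells were pooled and fixed in 70% ethanol overnight. Cells were stained 30 min at room temperature with 50 μg/ml PI, 50 μg/ml RNase, 0.1% Triton X-100 and 1 mg/ml sodium citrate (final). DNA content was read by flow cytometry and modelled into sub-G1, G1, S and G2/M fractions. Runs were done at least twice in triplicate; one-way ANOVA/Tukey versus control.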

Another data set has as its system caspase-3 in A549 cells. Kind of data set: Caspase-3 activity. The class given is cell-based, human. The settings on record: A549, 12, 24, 48 h.
Another data set concerns caspase-8 in A549 cells. Kind of data set: Caspase-8 activity. The conditions noted are these: A549, 12, 24, 48 h; highest RLU at 14 μM at 24 h and 48 h. The class given is cell-based, human.
For the next data set, the system named is caspase-9 in A549 cells. Kind of data set: Caspase-9 activity. It counts as cell-based, human. The settings on record: A549, 12, 24, 48 h; highest RLU at 14 μM at 24 h and 48 h.
Data set [9] relates to A549 cells. The experiment in a line: Phase contrast microscopy. The conditions noted are these: A549, 14, 28, 42 μM, 72 h. The class given is cell-based, human.
For data set [10], the system named is DNA topoisomerase I (Top 1). The settings on record: cited from earlier work.
The test system of data set [11] is benign prostatic hyperplasia (BPH-1) epithelial cell line. The settings on record: BPH-1, 10 µM and 20 µM for 48 h; cited from earlier work.
Data set [12] deals with MDA-MB-435 breast cancer cells. The settings on record: MDA-MB-435, 5–50 µM for 24 h; cited from earlier work.
Data set [13] relates to HCT-116 human colon cancer cells. The settings on record: cited from earlier work.
A further data set relates to breast cancer xenografts. The conditions noted are these: breast cancer xenografts in nude mice; ref 24 (Monteiro et al.); cited from earlier work.
The test system of a further data set is mice. The settings on record: cited from earlier work.

For the molecule `COc1cccc2c1C(=O)c1c(O)c3c(c(O)c1C2=O)C[C@@](O)(C(=O)CO)C[C@@H]3O[C@H]1C[C@H](N)[C@H](O)[C@H](C)O1` [Doxorubicin, Doxorubicin hydrochloride, reference compound], the IC50 in data set [1] (A549, 24 h) was 2.85 ± 0.2 µM; in data set [1] (A549, 48 h) it was 0.22 ± 0.03 µM; in data set [1] (A549, 72 h) it was 0.02 ± 0.02 µM; in data set [2] (MRC5, 24 h), 5.71 ± 0.55 µM; in [2] (MRC5, 48 h), 2.01 ± 0.04 µM; in data set [2] (MRC5, 72 h) it was 1.09 ± 0.1 µM. The “IC50 (cytotoxic effects on A549)” value with A549 cells [3] was 0.5 µg/mL.

On to `COc1cc(O)c(CC=C(C)C)c(O)c1C(=O)/C=C/c1ccc(O)cc1` [Xanthohumol, 2', 4, 4'-trihydroxy-3'-prenyl-6'-methoxychalcone], for which the IC50 in data set [1] (A549, 24 h) is 74.1 ± 1.98 µM; in data set [1] (A549, 48 h), 25.5 ± 0.3 µM; in data set [1] (A549, 72 h), 13.5 ± 0.82 µM; in [2] (MRC5, 24 h), > 282 µM and > 100 µg/mL; in data set [2] (MRC5, 48 h) it was 149 ± 4.96 µM; in [2] (MRC5, 72 h), 94.4 ± 1.77 µM. Moreover, the “Toxicity to normal cells (MRC-5) versus cancer cells (A549)” value in data set [2] (comparison of IC50 values on MRC-5 and A549, SRB assay) is on record as “less toxic to normal cells compared to cancer cells”. Besides, the “percentage of early apoptotic cells (Annexin V-FITC+ PI-)” value worked out at 2.72 ± 0.59% in the data set with A549 cells [4] (A549, 14 μM); 26.08 ± 1.50% in the data set on A549 cells [4] (A549, 28 μM); 34.42 ± 4.41% in the data set on A549 cells [4] (A549, 42 μM). Besides, the “population of late apoptotic or secondary necrotic cells (Annexin V-FITC+ PI+)” value is 4.90 ± 0.85% in the data set with A549 cells [4] (A549, 14 μM); 17.05 ± 3.12% with A549 cells [4] (A549, 28 μM); 33.27 ± 3.55% with A549 cells [4] (A549, 42 μM). Further, the viability at 72 h, 42 µM in [5] was 2.88 ± 0.62%. For the same molecule, in the data set with A549 cells [6], the “Effect on mitochondrial membrane potential (Δψm)” value is “significantly reduced”. Also, the “percentage of cells with DNA fragmentation” value with A549 cells [7] (A549, 28 μM) is 34.7 ± 0.30%; in the data set with A549 cells [7] (A549, 42 μM), 39.2 ± 0.15%. Further, the “percentage of cells at S phase” value is 12.34 ± 1.09% in the data set on A549 cells [8] (A549, 14 μM); 16.43 ± 1.52% in the data set on A549 cells [8] (A549, 28 μM); 46.95 ± 2.03% in the data set on A549 cells [8] (A549, 42 μM). Moreover, the “Effect on sub G1 population” value with A549 cells [8] (A549, increasing concentration) is “increased the percentage of cells arrested at sub G1 peak”. In addition, the “Caspase-3 activity (RFU)” value in the data set with caspase-3 in A549 cells is “RFU values increased as concentration and treatment time increased”. The “Caspase-8 activity (RLU)” value in the data set on caspase-8 in A549 cells is given as “significantly increased”. For the same molecule, the “Caspase-9 activity (RLU)” value in the data set on caspase-9 in A549 cells is “significantly increased”. For the same molecule, the Morphological changes entry with A549 cells [9] was “atrophy, size shrinkage, decrease in cell number, and detachment of cells”. Moreover, in the data set on A549 cells [3], the “IC50 (cytotoxic effects on A549)” value was 4.3 µg/mL (≈ 12.1 µM). For the same molecule, the “Effect on DNA topoisomerase I (Top 1) activity” value in [10] was “inhibition of DNA topoisomerase I (Top 1) activity”. Moreover, the Cell cycle effect entry in [11] and in data set [12] was “S phase arrest” throughout. Besides, the Caspase activation result in data set [13] was “Activation of all caspase-3, -8, and -9”. In addition, in the data set on breast cancer xenografts, the “In vivo antitumor effects on isolated tumors” value was “decrease in tumor-surrounding inflammatory cells and a large central necrosis”. Further, the “Organ function and homeostasis” value with mice (feeding, ref 6 (Dorn et al.)) was “did not impair organ function and homeostasis”. In the data set with mice (oral administration, ref 25 (Vanhoecke et al.)), the “Hematological and biochemical blood analyses versus control group” value is “no difference in hematological and biochemical blood analyses”.
